# Measured values of several laboratories.
# Target: Myotonin-protein kinase (DMPK, Homo sapiens, UniProt Q09013)
Structure (SMILES),test,setting,measurement,result
CCN(CC)CCNC(=O)c1c(C)[nH]c(/C=C2\C(=O)Nc3ccc(F)cc32)c1C,"enzyme activity, inhibitor",0.3 µM,inhibition,-8%
CCCOc1ccc(OC)c(F)c1C(=O)c1ccc(C(=O)N[C@@H]2CNC[C@H]2NC(=O)c2ccc3[nH]ncc3c2)cc1,"enzyme activity, inhibitor",10 µM,remaining activity,93%
Cn1c2c(Cl)c(Cl)ccc2c2cn[nH]c(=O)c21,"thermal stability, DSF",10 µM,ΔTm,0.4 °C
COc1ccc2c(O[C@@H]3C[C@H]4C(=O)N[C@]5(C(=O)O)CC5/C=C\CCCCC[C@H](NC(=O)OC5CCCC5)C(=O)N4C3)cc(-c3csc(NC(=O)C(C)C)n3)nc2c1C (stereo partly shown),"cell-free assay, competition with immobilised ligand",1 µM,remaining binding,83%
C=CC(=O)Nc1cc(Nc2nccc(Nc3cc(Cl)c(F)cc3C(C)(C)O)n2)c(OC)cc1N1CC[C@@H](N(C)C)C1,"enzyme activity, inhibitor",1 µM,inhibition,11%
CC(C)(O)[C@H]1CC[C@H](Nc2ccc3ncc(-c4cccc(C(F)(F)F)c4)n3n2)CC1,"enzyme activity, inhibitor",1 µM,remaining activity,97.5%
Cn1c2c(c3ccc(Cl)c(Cl)c31)C(C#N)C1(CCCC1)NC2=O (stereo not shown),"thermal stability, DSF",10 µM,ΔTm,-0.2 °C
CS(=O)(=O)NCC[C@H](NC(=O)c1cncc2c1cnn2-c1ccc(F)cc1)c1ccnc(S(C)(=O)=O)c1,"cell-free assay, competition with immobilised ligand",1 µM,remaining binding,100%
Cn1c2c(c3ccc(Cl)c(Cl)c31)C(C#N)C1(CCOCC1)NC2=O (stereo not shown),"thermal stability, DSF",10 µM,ΔTm,0 °C
Cc1ccc(Nc2nccc(N(C)c3ccc4c(C)n(C)nc4c3)n2)cc1S(N)(=O)=O,"enzyme activity, inhibitor",10 µM,inhibition,-12%
O=C(NCc1ncc(C(F)(F)F)cc1Cl)c1ccc2c(c1)C1(CCS(=O)(=O)CC1)[C@@H](C1CC1)N2S(=O)(=O)c1ccc(F)cc1,"cell-free assay, competition with immobilised ligand",1 µM,remaining binding,86%
CCOc1cc(-c2nncn2C)ccc1Nc1ncc2cc(C)nc(NCC(C)(C)C)c2n1,"cell-free assay, TR-FRET",1 µM,inhibition,≤ 15%
Cn1c2c(c3ccc(Cl)c(Cl)c31)C(C#N)C1(CCNCC1)NC2=O (racemic),"thermal stability, DSF",10 µM,ΔTm,-0.3 °C
O=C1Nc2ccc(Cl)cc2C1=Cc1cc(Cl)c(O)c(Cl)c1,cell-free assay,0.5 µM,remaining signal,112%
CC(C)(C)c1nc2c(s1)c1nc(N)ncc1c1ccc(NS(=O)(=O)c3c(F)cccc3F)c(F)c12,"enzyme activity, inhibitor, radiometric",1 µM,remaining activity,95%
CN(c1ccnc(CNc2nc(Nc3ccc4c(c3)CC(=O)N4)ncc2C(F)(F)F)n1)S(C)(=O)=O,"cell-free assay, competition with immobilised ligand",1 µM,remaining binding,23%
COc1cc2c(Nc3ccc(Br)cc3F)ncnc2cc1OCC1CCN(C)CC1,cell-free assay,0.5 µM,remaining signal,94.6%
Cn1c2c(Cl)c(Cl)ccc2c2cc[nH]c(=O)c21,"thermal stability, DSF",10 µM,ΔTm,0 °C
COc1ccc2cc(OCC3(C(=O)O)CN(C(=O)c4ccc(F)cc4)C3)ccc2c1,"cell-free assay, competition with immobilised ligand",1 µM,remaining binding,76%
CNC(=O)c1cc(Oc2ccc(NC(=O)Nc3ccc(Cl)c(C(F)(F)F)c3)cc2)ccn1,"enzyme activity, inhibitor",0.3 µM,inhibition,-9%
Cc1sc(C(=O)NC2COC2)cc1-n1cc(NC(=O)Nc2c(F)cccc2Cl)cn1,"enzyme activity, inhibitor",10 µM,remaining activity,95.2%
Nc1ncnc2occ(-c3ccc(NC(=O)Nc4cc(C(F)(F)F)ccc4F)cc3)c12,"cell-free assay, inhibitor",20 µM,remaining signal,73%
O=C(O)[C@H]1[C@H](Cn2nnc3ccccc3c2=O)CC[C@@H]1C(=O)c1ccc(OCCC2CCOCC2)cc1,"cell-free assay, competition with immobilised ligand",1 µM,remaining binding,83%
Cn1c2c(Cl)c(Cl)ccc2c2cc(N)[nH]c(=O)c21,"thermal stability, DSF",10 µM,ΔTm,0.1 °C
CO[C@H]1CC[C@H](CNc2ccc(S(=O)(=O)NC(=O)c3ccc(N4CCN(CC5=C(c6ccc(Cl)cc6)CC(C)(C)CC5)CC4)cc3Oc3cnc4[nH]ccc4c3)cc2[N+](=O)[O-])CC1,"cell-free assay, competition with immobilised ligand",1 µM,remaining binding,91%
O=C(Nc1cnn(-c2csc(C(=O)NC3COC3)c2)c1)Nc1ccccc1Cl,"enzyme activity, inhibitor",5 µM,remaining activity,102%
CS(=O)(=O)c1cc(C2(NC(=O)c3cncc4c3cnn4-c3ccc(F)cc3)CC2)ccn1,"cell-free assay, competition with immobilised ligand",1 µM,remaining binding,99%
Cc1ccc(C(=O)Nc2ccc(CN3CCN(C)CC3)c(C(F)(F)F)c2)cc1C#Cc1cnc2cccnn12,"enzyme activity, inhibitor",23.5 nM,remaining activity,100%
